Laboratory results: ChEMBL document CHEMBL4715758, “Hit-to-Lead Optimization of a Novel Class of Potent, Broad-Spectrum Trypanosomacides” (J Med Chem, 2016)
Active and inactive are the calls of the source. No cut-off for these calls is given here.

Key:
[1] = tested on: Trypanosoma brucei brucei; test: Antitrypanosomal activity against Trypanosoma brucei brucei Lister 427 strain blood stream forms incubated for 48 hrs by resazurin dye based fluorescence assay; type: functional, organism-based; settings: Lister 427, 48 h
[2] = Selectivity index, ratio of IC50 for cytotoxicity against human HEK293 cells assessed as reduction in cell viability to IC50 for antitrypanosomal activity against Trypanosoma brucei brucei Lister 427 blood stream form; type: toxicity, cell-based; settings: read-out: Ratio IC50
[3] = Metabolic stability in human liver microsomes assessed as degradation half-life measured after 60 mins in presence of NADPH generating system by LC-MS analysis; type: ADME, Microsome; settings: read-out: T50
[4] = Intrinsic clearance in human liver microsomes assessed per mg protein measured after 60 mins in presence of NADPH generating system by LC-MS analysis; type: ADME, Microsome; settings: read-out: CLH
Trypanosoma cruzi [5] = test: Antitrypanosomal activity against Trypanosoma cruzi Tulahuen strain trypomastigotes infected in rat H9c2 cells incubated for 72 hrs by DRAQ5 DNA dye based imaging analysis; type: functional, organism-based; settings: H9c2, 72 h
[6] = tested on: Trypanosoma brucei brucei; test: Antitrypanosomal activity against Trypanosoma brucei brucei Lister 427 strain blood stream form assessed as parasite growth inhibition at 10 uM incubated for 48 hrs by resazurin dye based fluorescence assay relative to control; type: functional; settings: for inhibition at 10 µM: Lister 427, 48 h
In short: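 Alamar Blue (resazurin) growth-inhibition screen against T. b. brucei at 10 μM, the same assay used to find the original hit. Compounds reaching 50% or greater inhibition were then taken into concentration–response testing for IC50.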

Trypanosoma cruzi [7] = test: Antitrypanosomal activity against Trypanosoma cruzi Tulahuen strain trypomastigotes infected in rat H9c2 cells at 10 uM incubated for 72 hrs by DRAQ5 DNA dye based imaging analysis relative to control; type: functional
[8] = Selectivity index, ratio of IC50 for cytotoxicity against rat H9c2 cells assessed as reduction in cell viability to IC50 for antitrypanosomal against Trypanosoma cruzi Tulahuen trypomastigotes infected in rat H9c2 cells; type: toxicity, cell-based; settings: read-out: Ratio IC50

SMILES	IC50 [1]	IC50 (Trypanosoma cruzi [5])	selectivity ratio [2]	selectivity ratio [8]	other results
O=C(NCCc1csc(-c2ccccc2)n1)c1ccoc1	350 nM	–	240	–	–
O=C(NCCc1csc(-c2ccccc2)n1)C1CCCC1	–	–	–	–	half-life [3]: 6 min; microsomal CLint [4]: 296 µL/min/mg
O=C(NCCc1csc(-c2ccccc2)n1)c1cnco1	–	–	–	–	inhibition at 10 µM [6]: < 50%; inhibition at 10 µM (Trypanosoma cruzi [7]): < 50%
O=C(Cc1ccc2c(c1)OCO2)NCCc1csc(-c2ccccc2)n1	–	40 µM	–	> 1.2	inhibition at 10 µM [6]: < 50%
COc1cccc(C(=O)NCCc2csc(-c3ccccc3)n2)c1	1900 nM	3.2 µM	26	> 15	–
COc1ccc(C(=O)NCCc2csc(-c3ccccc3)n2)cc1	–	–	–	–	inhibition at 10 µM [6]: < 50%
O=C(NCCc1csc(-c2ccccc2)n1)c1cc(Br)co1	2500 nM	5 µM	12	> 10	–
CCN(CC)C(=O)NCCc1csc(-c2ccccc2)n1	260 nM	1 µM	320	> 50	–
COc1ccccc1C(=O)NCCc1csc(-c2ccccc2)n1	10600 nM	10 µM	2	> 5	–
O=C(NCCc1csc(-c2ccccc2)n1)c1ccc[nH]1	–	6.3 µM	–	–	–
Cc1ccccc1C(=O)NCCc1csc(-c2ccccc2)n1	3300 nM	3.2 µM	2.5	> 15	–
CCC(=O)NCCc1csc(-c2ccccc2)n1	–	–	–	–	inhibition at 10 µM [6]: < 50%; inhibition at 10 µM (Trypanosoma cruzi [7]): < 50%
N#Cc1ccccc1C(=O)NCCc1csc(-c2ccccc2)n1	–	–	–	–	inhibition at 10 µM [6]: < 50%
O=C(NCCc1csc(-c2ccccc2)n1)c1cccs1	–	0.4 µM	–	–	–
C#Cc1cccc(C(=O)NCCc2csc(-c3ccccc3)n2)c1	760 nM	–	27	–	–
O=C(Cc1ccccc1)NCCc1csc(-c2ccccc2)n1	–	–	–	–	inhibition at 10 µM [6]: < 50%
O=C(CC1CC2CCC1C2)NCCc1csc(-c2ccccc2)n1 (racemic)	–	–	–	–	inhibition at 10 µM [6]: < 50%
O=C(NCCc1csc(-c2ccccc2)n1)c1cccc2ccccc12	–	–	–	–	inhibition at 10 µM [6]: < 50%
CS(=O)(=O)c1cccc(C(=O)NCCc2csc(-c3ccccc3)n2)c1	8500 nM	40 µM	4.9	> 1.2	–
N#Cc1ccc(C(=O)NCCc2csc(-c3ccccc3)n2)cc1	–	0.4 µM	–	> 126	inhibition at 10 µM [6]: < 50%

SMILES	IC50 [1]	IC50 (Trypanosoma cruzi [5])	selectivity ratio [2]	selectivity ratio [8]	other results
O=C(NCCc1csc(-c2ccccc2)n1)c1cccc(O)c1	–	–	–	–	inhibition at 10 µM [6]: < 50%
O=C(NCCc1csc(-c2ccccc2)n1)c1ccc(Cl)cc1	–	–	–	–	inhibition at 10 µM [6]: < 50%
O=C(NCCc1csc(-c2ccccc2)n1)c1ccco1	–	2 µM	–	–	–
CC(C)(C)OC(=O)NCCc1csc(-c2ccccc2)n1	–	–	–	–	inhibition at 10 µM [6]: < 50%
N#Cc1cccc(C(=O)NCCc2csc(-c3ccccc3)n2)c1	–	0.79 µM	–	–	–
CC(C)N(C(=O)NCCc1csc(-c2ccccc2)n1)C(C)C	9600 nM	32 µM	10	> 1.5	–
Cc1ccc(C(=O)NCCc2csc(-c3ccccc3)n2)cc1	–	40 µM	–	1.2	inhibition at 10 µM [6]: < 50%
O=C(NCCc1csc(-c2ccccc2)n1)c1ccc2ccccc2c1	–	16 µM	–	> 3.1	inhibition at 10 µM [6]: < 50%
O=CNCCc1csc(-c2ccccc2)n1	–	–	–	–	inhibition at 10 µM [6]: < 50%; inhibition at 10 µM (Trypanosoma cruzi [7]): < 50%
O=C(NCCc1csc(-c2ccccn2)n1)c1ccccc1	–	6.3 µM	–	–	–
O=C(NCCc1csc(-c2ccccc2)n1)c1cccc(C(F)(F)F)c1	11600 nM	–	1.8	–	inhibition at 10 µM (Trypanosoma cruzi [7]): < 50%
Cc1cccc(C(=O)NCCc2csc(-c3ccccc3)n2)c1	3900 nM	6.3 µM	21	> 7.9	–
C[Si](C)(C)C#Cc1cccc(C(=O)NCCc2csc(-c3ccccc3)n2)c1	3600 nM	2 µM	2.9	> 12	–
Cc1ccc(C(=O)NCCc2csc(-c3ccccc3)n2)o1	1900 nM	–	22	–	–
O=C(NCCc1csc(-c2ccccc2)n1)c1cccc(S(F)(F)(F)(F)F)c1	–	–	–	–	inhibition at 10 µM [6]: < 50%; inhibition at 10 µM (Trypanosoma cruzi [7]): < 50%
COc1ccc(-c2nc(CCNC(=O)N3CCCCC3)cs2)cc1	–	–	–	–	inhibition at 10 µM [6]: > 50%; inhibition at 10 µM (Trypanosoma cruzi [7]): < 50%
CC(=O)NCCc1csc(-c2ccccc2)n1	–	–	–	–	inhibition at 10 µM [6]: < 50%; inhibition at 10 µM (Trypanosoma cruzi [7]): < 50%
O=C(NCCc1csc(-c2ccccc2)n1)c1ccccc1O	2300 nM	7.9 µM	18	> 3	–
O=S(=O)(NCCc1csc(-c2ccccc2)n1)c1ccccc1	–	20 µM	–	–	inhibition [6]: inactive

Further lines, with some results ahead:

IC50 [1]	IC50 (Trypanosoma cruzi [5])	SMILES	selectivity ratio [2]	selectivity ratio [8]	other results
1500 nM	–	O=C(NCCc1csc(-c2ccc(Cl)cc2)n1)N1CCCCC1	55	–	–
–	40 µM	O=C(NCCc1csc(-c2ccccc2)n1)c1ccncc1	–	–	–
5500 nM	–	O=C(NCCc1csc(-c2ccccc2)n1)C1CC2C=CC1O2 (racemic)	15	–	–
1200 nM	–	O=C(NCCc1csc(-c2ccccc2)n1)c1cscn1	68	–	–
4100 nM	32 µM	O=C(NCCc1csc(-c2ccccc2)n1)c1cnccn1	20	> 1.5	–
220 nM	0.4 µM	CC(C)OC(=O)NCCc1csc(-c2ccccc2)n1	385	> 125	–
390 nM	1 µM	CC(C)N(C)C(=O)NCCc1csc(-c2ccccc2)n1	212	> 50	–
–	2.5 µM	O=C(NCCc1csc(-c2ccccc2)n1)c1cccnc1	–	–	–
160 nM	–	O=C(NCCc1csc(-c2cccc(Cl)c2)n1)N1CCCCC1	511	–	–
–	32 µM	O=C(NCCc1csc(-c2ccncc2)n1)c1ccccc1	–	–	–
330 nM	–	N#Cc1ccc(-c2nc(CCNC(=O)N3CCCCC3)cs2)cc1	125	–	–
–	3.2 µM	O=C(NCCc1csc(-c2ccccc2)n1)N1CCOCC1	–	–	–
280 nM	–	N#Cc1cccc(-c2nc(CCNC(=O)N3CCCCC3)cs2)c1	149	–	–
–	40 µM	O=C(NCCc1csc(-c2cccnc2)n1)c1ccccc1	–	–	–
5300 nM	40 µM	CC(C)C(=O)NCCc1csc(-c2ccccc2)n1	16	> 1.2	–
4000 nM	–	O=C(NCCc1csc(-c2ccccn2)n1)C1CCCC1	21	–	–
560 nM	0.79 µM	N#Cc1ccccc1-c1nc(CCNC(=O)N2CCCCC2)cs1	148	> 63	–

IC50 [1]	IC50 (Trypanosoma cruzi [5])	SMILES	selectivity ratio [2]	selectivity ratio [8]	other results
300 nM	0.4 µM	O=C(NCCc1csc(-c2ccccc2)n1)OC1CCCC1	280	> 125	–
740 nM	2.5 µM	O=C(NCCc1csc(-c2ccccc2)n1)c1ccon1	113	> 19	–
5000 nM	–	O=C(NCCc1csc(-c2ccccc2)n1)C1CCOCC1	17	–	–
500 nM	–	COc1ccccc1-c1nc(CCNC(=O)N2CCCCC2)cs1	168	–	–
970 nM	3.2 µM	O=C(NCCc1csc(-c2ccccc2)n1)OCC1CC1	86	> 15	–
–	0.32 µM	O=C(NCCc1csc(-c2ccccc2)n1)C1CCCCC1	–	–	–
670 nM	–	COc1cccc(-c2nc(CCNC(=O)N3CCCCC3)cs2)c1	62	–	–
9100 nM	32 µM	O=C(NCCc1csc(-c2ccncc2)n1)C1CCCC1	9	> 1.5	–
–	0.12 µM	O=C(NCCc1csc(-c2ccccc2)n1)N1CCCCCC1	–	–	–
190 nM	–	Cc1ccccc1-c1nc(CCNC(=O)N2CCCCC2)cs1	439	–	–
2400 nM	10 µM	O=C(NCCc1csc(-c2cccs2)n1)C1CCCC1	35	> 5	–
–	32 µM	O=S(=O)(NCCc1csc(-c2ccccc2)n1)N1CCCC1	–	–	inhibition [6]: inactive
900 nM	1.6 µM	CC(C)NC(=O)NCCc1csc(-c2ccccc2)n1	93	> 31	–
1700 nM	6.3 µM	CC(C)(C)C(=O)NCCc1csc(-c2ccccc2)n1	50	> 7.9	–
6600 nM	20 µM	O=C(NCCc1csc(-c2cccnc2)n1)C1CCCC1	13	> 2.5	–
1100 nM	–	O=C(NCCc1csc(-c2ccccc2)n1)n1cccc1	38	–	–
3700 nM	–	Cc1ccc(-c2nc(CCNC(=O)N3CCCCC3)cs2)cc1	22	–	–
